Results: ChEMBL document CHEMBL4715934, “Discovery of Imidazopyridines as Potent Inhibitors of Indoleamine 2,3-Dioxygenase 1 for Cancer Immunotherapy” (ACS Med Chem Lett, 2021)

What was measured:
[1] = target: T1, Indoleamine 2,3-dioxygenase 1 (Homo sapiens, UniProt P14902); assay: Inhibition of IDO1 in recombinant IFN-gamma induced human HeLa cells incubated for 18 hrs by fluorescence microplate reader assay
Method in brief: (§1)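 HeLa (human) or M109 (murine) cells induced with IFNγ to express IDO1, then cellular IDO1 activity measured; values are the average of N = 2 unless noted.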

[2] = target: Indoleamine 2,3-dioxygenase 1 (Mus musculus, UniProt P28776); assay: Inhibition of IDO1 in recombinant IFN-gamma induced mouse M109 cells incubated for 18 hrs by fluorescence microplate reader assay; format: cell-based; method in brief: as §1
[3] = Metabolic stability in human liver microsomes assessed as parent compound remaining at 0.5 uM after 10 mins; format: ADME, Microsome; details: read-out: Stabilty
Method in brief: (§2)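 Parent compound at 0.5 μM incubated 10 min with 1 mg/mL human, mouse or rat liver microsomes; fraction of parent remaining reported; average of N = 2 unless noted.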

[4] = Metabolic stability in mouse liver microsomes assessed as parent compound remaining at 0.5 uM after 10 mins; format: ADME, Microsome; details: read-out: Stabilty; method in brief: as §2
[5] = Metabolic stability in rat liver microsomes assessed as parent compound remaining at 0.5 uM after 10 mins; format: ADME, Microsome; details: read-out: Stabilty; method in brief: as §2
[6] = target: T1, Indoleamine 2,3-dioxygenase 1; assay: Inhibition of IDO1 in IFN-gamma/LPS induced human whole blood assessed as tryptophan/kynurenine level measured after 18 hrs by RapidFire mass spectrometry; format: tissue-based
[7] = target: T2, Nuclear receptor subfamily 1 group I member 2 (Homo sapiens, UniProt O75469); assay: Transactivation of PXR (unknown origin) assessed as CYP450 induction
T2 sequence (O75469 whole entry): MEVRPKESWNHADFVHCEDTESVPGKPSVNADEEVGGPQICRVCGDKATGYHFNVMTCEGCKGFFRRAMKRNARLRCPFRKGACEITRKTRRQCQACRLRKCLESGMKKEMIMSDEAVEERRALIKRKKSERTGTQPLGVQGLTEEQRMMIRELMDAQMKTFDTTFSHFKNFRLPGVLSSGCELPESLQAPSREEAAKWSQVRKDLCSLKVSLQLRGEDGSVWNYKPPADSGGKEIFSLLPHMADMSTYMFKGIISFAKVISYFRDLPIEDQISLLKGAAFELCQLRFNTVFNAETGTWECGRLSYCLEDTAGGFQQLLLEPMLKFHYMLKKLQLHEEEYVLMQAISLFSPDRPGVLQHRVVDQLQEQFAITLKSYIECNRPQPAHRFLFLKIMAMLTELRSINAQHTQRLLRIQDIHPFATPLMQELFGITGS

PXR (NR1I2) = target: T3, PXR (NR1I2) (Homo sapiens, UniProt O75469); assay: Transactivation of PXR (unknown origin) assessed as CYP450 induction relative to rifampicin
T3 sequence (O75469 whole entry): T2 sequence (O75469 whole entry)

T1 sequence (P14902 whole entry): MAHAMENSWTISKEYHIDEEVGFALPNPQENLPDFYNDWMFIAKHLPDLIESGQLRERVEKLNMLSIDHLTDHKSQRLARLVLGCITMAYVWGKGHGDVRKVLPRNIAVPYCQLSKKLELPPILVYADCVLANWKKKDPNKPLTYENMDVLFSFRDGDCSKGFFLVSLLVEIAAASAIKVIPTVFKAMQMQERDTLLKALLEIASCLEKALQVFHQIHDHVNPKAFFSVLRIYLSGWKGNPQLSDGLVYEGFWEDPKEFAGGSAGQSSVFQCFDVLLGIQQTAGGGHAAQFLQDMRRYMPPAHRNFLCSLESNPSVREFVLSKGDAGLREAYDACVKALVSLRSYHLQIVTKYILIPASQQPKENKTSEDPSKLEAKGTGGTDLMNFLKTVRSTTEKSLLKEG
Chain of Indoleamine 2,3-dioxygenase 1 (Mus musculus, UniProt P28776) (P28776 whole entry): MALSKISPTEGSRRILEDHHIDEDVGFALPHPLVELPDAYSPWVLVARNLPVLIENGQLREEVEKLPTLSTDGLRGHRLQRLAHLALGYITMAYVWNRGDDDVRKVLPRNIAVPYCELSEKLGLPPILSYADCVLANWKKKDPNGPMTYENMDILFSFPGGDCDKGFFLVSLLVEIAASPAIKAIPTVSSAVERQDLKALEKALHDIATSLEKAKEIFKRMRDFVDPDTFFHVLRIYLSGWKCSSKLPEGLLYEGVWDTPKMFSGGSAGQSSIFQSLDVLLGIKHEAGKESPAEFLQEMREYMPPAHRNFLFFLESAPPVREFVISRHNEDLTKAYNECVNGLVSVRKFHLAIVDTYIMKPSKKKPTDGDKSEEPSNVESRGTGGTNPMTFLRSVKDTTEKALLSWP

For `CCC(Nc1nnc(-c2ccc(OC)cc2)o1)[C@H]1CC[C@H](Oc2ccnc3ccccc23)CC1` (stereo partly drawn), the IC50 [1] was 13 nM, the IC50 [2] was 148 nM and the remaining at 10 min, 0.5 µM [3] was 83%. The remaining at 10 min, 0.5 µM [4] was 39%, the remaining at 10 min, 0.5 µM [5] was 88% and the IC50 [6] was 459 nM. The EC50 [7] was greater than 50000 nM and the Emax (PXR (NR1I2)) was greater than 50%.
